Measurements collected from several papers.
Each line is one published result; the experiments were not run side by side.
Target: Serine/threonine-protein kinase 17A (STK17A, Homo sapiens, UniProt Q9UEE5)
Residues used in one study (Q9UEE5 1-414): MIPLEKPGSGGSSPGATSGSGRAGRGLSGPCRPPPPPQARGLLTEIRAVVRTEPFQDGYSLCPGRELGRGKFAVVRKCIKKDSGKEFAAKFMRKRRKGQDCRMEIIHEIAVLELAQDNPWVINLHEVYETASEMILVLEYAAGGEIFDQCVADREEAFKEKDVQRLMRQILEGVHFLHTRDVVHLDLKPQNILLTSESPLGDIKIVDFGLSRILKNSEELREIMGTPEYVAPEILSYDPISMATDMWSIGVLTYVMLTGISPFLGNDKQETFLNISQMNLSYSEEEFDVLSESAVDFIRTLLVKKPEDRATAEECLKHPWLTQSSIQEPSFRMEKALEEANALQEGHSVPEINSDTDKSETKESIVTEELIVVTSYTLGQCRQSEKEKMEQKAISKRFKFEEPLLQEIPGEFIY

The inhibition of Cn1cc(-c2cc(F)cc(N3CCn4c(cc5c4CCCC5)C3=O)c2CO)cc(Nc2ccc(N3CCN(C4COC4)CC3)cn2)c1=O is reported as 3% (enzyme activity, inhibitor; 0.1 µM).
With Nc1ncc(-c2nc(N3CCOCC3)nc(N3CCOCC3)n2)c(C(F)F)n1 the remaining binding was 89% (binding, competition with immobilised ligand; 10 µM).
C#Cc1n[nH]c2c(-c3cn([C@@H](C)c4ccccn4)c(=O)[nH]c3=O)cc(F)cc12 has an inhibition of -0.6% (enzyme activity, inhibitor; 0.1 µM).
The inhibition of Cn1cc(-c2cccc(N3CCc4c(sc5c4CC(C)(C)C5)C3=O)c2CO)cc(Nc2ccncn2)c1=O is reported as -5% (enzyme activity, inhibitor; 1 µM).
O=c1[nH]c2ccccc2n1C1CCN(Cc2ccc(-c3[nH]c4cc5ncnc5cc4nc3-c3ccccc3)cc2)CC1 has a remaining signal of 98.2% (cell-free assay; 0.5 µM).
The inhibition of C#Cc1n[nH]c2c(-c3cn([C@@H](C)c4ccccc4)c(=O)[nH]c3=O)cc(F)cc12 is reported as 1.1% (enzyme activity, inhibitor; 0.1 µM).
With Cc1nn(C)cc1-c1nc2c(N3CCN(Cc4ccc(Cl)cc4)CC3)c(Cl)cnc2[nH]1 the remaining binding was 13% (binding, competition with immobilised ligand; 1 µM).
With COc1ncccc1-c1cnn2ccc(N3CCN(C(=O)OC(C)C)CC3)nc12 the remaining binding was 6.4% (binding, competition with immobilised ligand; 1 µM).
For CC(C)(C)c1cc(C=C(C#N)C#N)cc(Br)c1O, the remaining activity was 92.3% (enzyme activity, inhibitor; 0.5 µM).
Cn1cncc1[C@](O)(COc1ccc(C#N)cc1-c1ccc(OC(F)(F)F)cc1)c1ccc(C#N)cc1 gave a remaining binding of 100% (cell-free assay, competition with immobilised ligand; 1 µM).
